Bioassay records (PubChem)
HSF1 inhib = HSF1 inhibition; NIH3T3-HGL HSE-luciferase, MG132-induced, luminescence 8 h; hits give low values; activity change, negative = inhibition, % at 7.5 µM (by protocol); 300,000 tested, 0.77% active;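 active = more than half of replicate wells show activity change below -50%, luminescence cut by over half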;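 also: luciferase reports HSF-1 transcriptional activity via heat shock element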
HSF1 activator = increases HSF-1 driven luciferase reporter signal. activation, % at 9 µM. 300,000 tested, 1.7% active. AID 504408. NIH3T3-HGL HSF-1 luciferase reporter, MG132, 8 h; 100% = twice DMSO control signal;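 active = mean replicate activation of at least 50% with a set share of replicates each reaching 50%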
HCV core dimer = blocks dimerization of HCV core protein | inhibition, % at 5 µM | 300,000 tested, 0.33% active | TR-FRET GST/Flag-core106 dimerization, 1536-well;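 active = inhibition above the mean of all tested compounds plus 3 SD, set per screening campaign, cut at about 45% in these data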
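Assay system: Tagged HCV core106 pair (GST and Flag) | Buffer or medium: KF-containing HEPES buffer, pH 7.45, DTT, CHAPS, BSA | Also added: Eu donor and XL665 acceptor anti-tag antibodies | Dosing: One concentration, 5 µM, in 0.5% DMSO | Timing: 4 h at 22.5 °C | Technique: TR-FRET 671 and 617 nm emission | Repeats: Singlicate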
AI-2 QS mod = Vibrio harveyi AI-2 quorum sensing modulation. 300,000 tested, 0.4% active. activity change, % at 7.5 µM. Vibrio harveyi JMH597 AI-2 luminescence/OD600 ratio, 9 h; hits give low values; strain lacks LuxN and CqsS sensors; 0 = neutral-control median; in the data active = activity change below about -75%, passing the limit was not always enough;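 also: luminescence divided by OD600 gain over 9 h not by final OD600 alone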
ALR H2O2 inh = inhibitors of human sulfhydryl oxidase ALR. P55789. purified ALR, DTT oxidation, H2O2 HRP-luminol luminescence. inhibition, % (concentration not given with the values). 290,000 tested, 3.8% active;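 active = mean replicate inhibition above about 79%, with every replicate also reaching it, limit read from the data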
PHOSPHO1 inh = blocks human PHOSPHO1 phosphatase activity | recombinant PHOSPHO1, absorbance phosphatase assay | inhibition, % at 13.3 µM | 290,000 tested, 1.1% active; in the data active = inhibition above about 60%
Target sequence (Q8TCT1 whole entry, looked up): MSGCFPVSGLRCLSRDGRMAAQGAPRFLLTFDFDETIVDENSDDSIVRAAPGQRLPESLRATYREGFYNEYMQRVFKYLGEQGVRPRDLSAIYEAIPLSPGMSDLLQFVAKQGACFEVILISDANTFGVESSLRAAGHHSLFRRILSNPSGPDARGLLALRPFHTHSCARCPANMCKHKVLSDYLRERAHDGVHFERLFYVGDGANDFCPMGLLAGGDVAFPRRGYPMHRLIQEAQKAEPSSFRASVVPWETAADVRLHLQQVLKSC
Hits are given with their value; 0 = inactive; ? = inconclusive; - = no result shown. This is a sample that favours compounds with a hit; in the whole collection about 6.8% have one here.

SMILES	HSF1 inhib	HSF1 activator	HCV core dimer	AI-2 QS mod	ALR H2O2 inh	PHOSPHO1 inh
COc1ccccc1-c1noc(CCCC(=O)NC2CCCCC2)n1	0	0	0	0	0	0
NC(=S)N=Nc1ccc(NN=C(N)N)cc1	0	0	0	0	98.5	0
O=C1/C(=C\c2ccco2)SC(=S)N1c1ccc(O)cc1	0	0	0	0	?	0
COc1ccc(/C=C(/NC(=O)c2ccco2)C(=O)NCc2ccco2)cc1OC	0	0	0	0	0	0
CCOc1ccc(C(=O)Nc2cc3c(cc2N2CCCC2)n(CC)c(=O)n3CC)cc1OCC	0	0	0	0	0	0
COc1ccc(/C=C/C(=O)NC(C)CCc2ccccc2)cc1OC (configuration not stated)	0	0	0	0	0	0
c1ccc(Oc2nc(N3CCOCC3)nc(N3CCOCC3)n2)cc1	0	0	0	0	88.2	0
N#CCCN(C(=O)c1cc2c(s1)-c1ccccc1S(=O)(=O)C2)c1ccccc1	0	0	0	0	0	0
CCn1c(CSc2nc3ccccc3s2)n[nH]c1=S	0	0	0	0	0	96
CCCN(Cc1ccc(N(CC)CC)cc1)CC1CC1	0	0	0	0	98	0
COc1cc(N=c2ssnc2Cl)c(OC)cc1Cl	0	0	0	0	0	91.3
COC(=O)CSC1=NS(=O)(=O)c2ccccc21	0	0	0	0	100	0
Cc1ccc(-c2csc(CC(N)=O)n2)cc1	0	0	0	0	91	0
Cc1ccc(S(=O)(=O)N2[C@@H](c3ccc(Cl)cc3)C(C(=O)O)=C[C@H]2C(C)(C)C)cc1	-	-	-	-	0	-
CCC(C)c1ccc(OCc2ccc(C(=O)O)o2)cc1 (configuration not stated)	-53	0	0	0	0	0
CC(=O)Nc1ccc(NC(=O)CSc2ncc(C(=O)Nc3ccc(Cl)cc3)c(=O)n2C)cc1	0	0	0	0	99	-
CC(C)(C)c1ccc(C(=O)NC(=S)NNC(=O)c2cccs2)cc1	-59.8	0	0	0	98.2	0
CSc1nc2ccsc2c(=O)n1-c1ccccn1	0	0	0	0	0	0
CCc1ccccc1NC(=O)CN1CCN(C(=O)C2CCN(C(=O)/C=C/c3ccccc3)CC2)CC1	-	-	-	-	0	-
C=C(C)Cn1c(C)cc(C)c(S(=O)(=O)c2ccc(C)cc2)c1=O	0	0	0	0	0	0
O=C(CSc1nc(O)cc(=O)n1-c1ccccc1)Nc1nc2ccccc2s1	0	0	0	0	99	0
CC(=O)c1ccc(NC(=O)/C(C#N)=C/c2ccncc2)cc1	0	0	0	0	98	0
O=C(CCN1CCc2ccccc2CC1)c1ccc2c(c1)OCCO2	0	82	0	0	0	0
Cc1nc2c(C(=O)NCCC3=CCCCC3)c[nH]n2c(=O)c1Cl	0	0	0	0	0	82
CC(C)CNC(=O)c1ccccc1NC(=O)c1ccccc1N(C)S(=O)(=O)c1ccccc1	0	0	0	0	-	0
SMILES	HSF1 inhib	HSF1 activator	HCV core dimer	AI-2 QS mod	ALR H2O2 inh	PHOSPHO1 inh
CCN1C(=O)c2cccc3c(S(=O)(=O)Nc4ccccn4)ccc1c23	0	0	0	0	0	0
COc1cc(SC)ccc1C(=O)Nc1nccs1	0	57	0	0	0	0
O=C(CSc1ncnc2c1nnn2-c1ccc(F)cc1)NCC1CCCO1 (configuration not stated)	0	73.9	0	0	?	0
C=C(C)C(=O)Nc1cccnc1Oc1ccc(F)cc1F	0	0	0	0	0	0
Cn1c(/N=C/c2c(O)ccc3ccccc23)nc2ccccc21	0	0	0	0	91.3	0
CC(C)CNC(=O)CSc1nc(-c2cccs2)cc(C(F)(F)F)n1	0	0	0	0	0	0
O=C(CSc1ncnc2ccccc12)NCc1ccc2c(c1)OCO2	0	0	0	0	0	0
O=C(CCNS(=O)(=O)c1cccc2nsnc12)NCc1ccccc1Cl	0	0	0	0	0	0
CCN1CCN(/C=N/c2nc3c(s2)CCCC3)CC1	-55.4	0	0	0	0	0
